This is an account of results in ChEMBL document CHEMBL3407473, “5'-(N-aminoacyl)-sulfonamido-5'-deoxyadenosine: attempts for a stable alternative for aminoacyl-sulfamoyl adenosines as aaRS inhibitors” (2015).

One assay deals with Micrococcus luteus. The experiment in a line: Antimicrobial activity against Sarcina lutea ATCC 9341 after 18 hrs by broth dilution method. The settings on record: ATCC 9341, 18 h. The format is functional. Summed up: (§1)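 Strains grown overnight in LB, then subcultured the next day in fresh LB. Compounds serially diluted in LB in 96-well plates with cell suspension. Growth read as optical density. Highest concentration tested […], as printed. Broth dilution run in triplicate. MIC50 taken from the OD readings.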
In general terms: Dilution methods test growth across graded concentrations, often in twofold steps.

The next assay concerns Staphylococcus aureus. The experiment in a line: Antimicrobial activity against Staphylococcus aureus ATCC 6538 after 18 hrs by broth dilution method. The format is functional. The conditions noted are these: ATCC 6538, 18 h. Summed up: as §1
A further assay concerns Candida albicans. Kind of assay: Antimicrobial activity against Candida albicans CO11 after 18 hrs by broth dilution method. The format is functional. The settings on record: CO11, 18 h. Summed up:
as §1

The test system of assay [1] is Escherichia coli. The experiment in a line: Antimicrobial activity against wild-type Escherichia coli after 18 hrs by broth dilution method. The format is functional. Summed up: as §1
Assay [2] concerns Escherichia coli. The experiment in a line: Inhibition of aminoacyl tRNA synthetase in wild-type Escherichia coli S30 cell extract asessed as inhibition of [14C]-radiolabeled aminoacid incorporation at 50 uM after 5 mins by liquid scintillation counting analysis. Summed up: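 Inhibitor incubated with 3 L E. coli wt S30 extract, as printed. Aminoacylation mix: Tris.HCl 30 mM pH 8.0, DTT 1 mM, bulk E. coli tRNA 5 g/l, ATP 3 mM, KCl 30 mM, MgCl2 8 mM, 14C-labelled amino acid 40 M (200 mCi/mmol), units as printed. Samples spotted on papers, washed with cold 10% TCA then acetone, dried. Radioactivity read by scintillation counting.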

Each structure is given as a SMILES string. In brackets after ≈: the same amount, converted by molar mass. Activity calls are given as the source filed them. The rule behind the calls is not given here.

As to `CC[C@H](C)[C@H](N)C(=O)NS(=O)(=O)C[C@H]1O[C@@H](n2cnc3c(N)ncnc32)[C@H](O)[C@@H]1O`, the MIC50 with Micrococcus luteus, in the assay with Staphylococcus aureus, against Candida albicans and against Escherichia coli [1] was over 100 µM each time.

As for `NCC(=O)NS(=O)(=O)C[C@H]1O[C@@H](n2cnc3c(N)ncnc32)[C@H](O)[C@@H]1O`, the MIC50 with Micrococcus luteus, with Staphylococcus aureus, against Candida albicans and against Escherichia coli [1] was over 100 µM throughout.

For `Nc1ncnc2c1ncn2[C@@H]1O[C@H](CS(=O)(=O)NC(=O)[C@@H](N)Cc2ccc(O)cc2)[C@@H](O)[C@H]1O`, the MIC50 in the assay with Micrococcus luteus, with Staphylococcus aureus, against Candida albicans and against Escherichia coli [1] was over 100 µM throughout.

Take `Nc1ncnc2c1ncn2[C@@H]1O[C@H](CS(=O)(=O)NC(=O)[C@@H](N)CO)[C@@H](O)[C@H]1O`: the MIC50 in the assay with Micrococcus luteus, against Staphylococcus aureus, against Candida albicans and against Escherichia coli [1] was over 100 µM throughout.

As to `CC(C)C[C@H](N)C(=O)NS(=O)(=O)C[C@H]1O[C@@H](n2cnc3c(N)ncnc32)[C@H](O)[C@@H]1O`, the MIC50 in the assay with Micrococcus luteus, in the assay on Staphylococcus aureus, in the assay on Candida albicans and in the assay with Escherichia coli [1] was over 100 µM each time.

Regarding `Nc1ncnc2c1ncn2[C@@H]1O[C@H](CS(=O)(=O)NC(=O)[C@@H](N)CC(=O)O)[C@@H](O)[C@H]1O`, the MIC50 (in general, the lowest concentration that inhibits either 50% of growth or 50% of the strains tested, depending on the study) against Micrococcus luteus was over 100 µM; in the assay on Staphylococcus aureus, over 100 µM; in the assay on Candida albicans it was over 100 µM; with Escherichia coli [1] it was 50 µM (≈ 22.3 µg/mL). Also, the inhibition entry in the assay with Escherichia coli [2] is “Active”.
